Measurements published in ChEMBL document CHEMBL3785035, “Phase II Metabolic Pathways of Spectinamide Antitubercular Agents: A Comparative Study of the Reactivity of 4-Substituted Pyridines to Glutathione Conjugation” (Medchemcomm, 2016).

Key:
Type in all cases: ADME, subcellular
[1] = Metabolic stability in human liver S9 fraction assessed as parent compound remaining at 100 uM preincubated for 5 mins followed by UDPGA addition measured after 2 hrs by LC-MS/MS analysis; settings: read-out: Stability
Procedure, shortened: (§1)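 Glucuronidation: 2 mg/mL rat or human S9 in 0.1 M potassium phosphate pH 7.4, activated with alamethicin (50 μg) 15 min on ice. Then 1 mM MgCl2 was added, with 5 min preincubation at 37 °C. Started with UDPGA (5 mM in incubation); controls without UDPGA. Samples taken to 120 min and quenched with methanol plus internal standard. LC-MS/MS; % parent relative to time zero.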

[2] = Metabolic stability in rat liver S9 fraction assessed as parent compound remaining at 100 uM preincubated for 5 mins followed by UDPGA addition measured after 2 hrs by LC-MS/MS analysis; settings: read-out: Stability; procedure, shortened: as §1
[3] = (§2) Metabolic stability in rat liver S9 fraction assessed as parent compound remaining at 100 uM preincubated for 5 mins followed by PAPS addition measured after 2 hrs by LC-MS/MS analysis; settings: liver S9 fraction, read-out: Stability
Procedure, shortened: (§3)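 Sulfation incubation: rat or human liver S9 at 2 mg/mL in 0.1 M potassium phosphate pH 7.4 with 1 mM MgCl2. Preincubated 5 min at 37 °C, then started with PAPS (0.2 mM in incubation). Controls lacked PAPS. Aliquots taken over 120 min and quenched in cold methanol with internal standard. LC-MS/MS read-out; parent remaining expressed against time zero.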

[4] = (§4) Metabolic stability in human liver S9 fraction assessed as parent compound remaining at 100 uM preincubated for 5 mins followed by PAPS addition measured after 2 hrs by LC-MS/MS analysis; settings: liver S9 fraction; procedure, shortened: as §3
[5] = Metabolic stability in rat liver S9 fraction assessed as parent compound remaining at 100 uM preincubated for 5 mins followed by glutathione addition measured after 2 hrs by LC-MS/MS analysis; settings: read-out: Stability
Procedure, shortened: (§5)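 S9 (rat or human) at 10 mg/mL in 0.1 M potassium phosphate pH 7.4, with 1 mM MgCl2. Preincubated 5 min at 37 °C, 150 rpm, then started with glutathione (0.2 mM in incubation). Controls lacked glutathione. Sampled 0–120 min, quenched in ice-cold methanol with internal standard. Parent measured by HILIC LC-MS/MS and expressed as % of time zero. Mean with %CV.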

[6] = Metabolic stability in human liver S9 fraction assessed as parent compound remaining at 100 uM preincubated for 5 mins followed by glutathione addition measured after 2 hrs by LC-MS/MS analysis; settings: read-out: Stability; procedure, shortened: as §5
[7] = Half life in rat liver S9 fraction at 100 uM preincubated for 5 mins followed by glutathione addition measured after 2 hrs by LC-MS/MS analysis; procedure, shortened: as §5
[8] = Half life in human liver S9 fraction at 100 uM preincubated for 5 mins followed by glutathione addition measured after 2 hrs by LC-MS/MS analysis; procedure, shortened: as §5
Liver [9] = assay: as §2; settings: s9, 2 h, 100 µM; procedure, shortened: as §3
Liver [10] = assay: as §4; settings: s9, 2 h, 100 µM; procedure, shortened: as §3

Compound	remaining at 2 h, 100 µM [1]	remaining at 2 h, 100 µM [2]	remaining at 2 h, 100 µM [3]	remaining at 2 h, 100 µM [4]	remaining at 2 h, 100 µM [5]	remaining at 2 h, 100 µM [6]	half-life at 100 µM [7]	half-life at 100 µM [8]	Stability (Liver [9])	Stability (Liver [10])
CN[C@@H]1[C@H](O)[C@H](NC)[C@H]2O[C@]3(O)[C@H](O[C@@H]2[C@H]1O)O[C@H](C)C[C@H]3NC(=O)Cc1cc(Cl)c(OC)cn1	> 93%	> 93%	> 95%	> 96%	81.1%	98.8%	402 min	> 3000 min	–	–
CN[C@@H]1[C@H](O)[C@H](NC)[C@H]2O[C@]3(O)[C@H](O[C@@H]2[C@H]1O)O[C@H](C)C[C@H]3NC(=O)Cc1cc(Cl)c(C)cn1	> 93%	> 93%	–	–	12.9%	93.5%	39.6 min	1380 min	Stable	91%
CN[C@@H]1[C@H](O)[C@H](NC)[C@H]2O[C@]3(O)[C@H](O[C@@H]2[C@H]1O)O[C@H](C)C[C@H]3NC(=O)Cc1ccccn1	> 93%	> 93%	–	–	99.8%	96.7%	> 3000 min	2280 min	89%	> 96%
CN[C@@H]1[C@H](O)[C@H](NC)[C@H]2O[C@]3(O)[C@H](O[C@@H]2[C@H]1O)O[C@H](C)C[C@H]3NC(=O)Cc1cc(Cl)ccn1	> 93%	> 93%	–	–	71.9%	98.7%	201 min	> 3000 min	88%	> 96%
CC(=O)Nc1ccc(O)cc1 [ACETAMINOPHEN]	–	–	–	–	43%	74.5%	88.8 min	264 min	–	–

Further lines, with some results ahead:

remaining at 2 h, 100 µM [1]	remaining at 2 h, 100 µM [2]	remaining at 2 h, 100 µM [3]	remaining at 2 h, 100 µM [4]	remaining at 2 h, 100 µM [5]	remaining at 2 h, 100 µM [6]	half-life at 100 µM [7]	half-life at 100 µM [8]	Compound	Stability (Liver [9])	Stability (Liver [10])
> 93%	> 93%	> 95%	> 96%	99.4%	99.9%	> 3000 min	> 3000 min	CN[C@@H]1[C@H](O)[C@H](NC)[C@H]2O[C@]3(O)[C@H](O[C@@H]2[C@H]1O)O[C@H](C)C[C@H]3NC(=O)Cc1ccc(Cl)cn1	–	–
> 93%	> 93%	> 95%	> 96%	96.6%	98.7%	1960 min	> 3000 min	CN[C@@H]1[C@H](O)[C@H](NC)[C@H]2O[C@]3(O)[C@H](O[C@@H]2[C@H]1O)O[C@H](C)C[C@H]3NC(=O)Cc1ccc(F)cn1	–	–
> 93%	> 93%	> 95%	> 96%	98.6%	98.6%	> 3000 min	> 3000 min	CN[C@@H]1[C@H](O)[C@H](NC)[C@H]2O[C@]3(O)[C@H](O[C@@H]2[C@H]1O)O[C@H](C)C[C@H]3NC(=O)Cc1cc(Cl)c(F)cn1	–	–
> 93%	> 93%	> 95%	> 96%	98.6%	99.9%	> 3000 min	> 3000 min	CN[C@@H]1[C@H](O)[C@H](NC)[C@H]2O[C@]3(O)[C@H](O[C@@H]2[C@H]1O)O[C@H](C)C[C@H]3NC(=O)Cc1ccc(O)cn1	–	–
